For test [1], the species on record is Cavia porcellus. The test can be described thus: Ability to induce allergic contact dermatitis in guinea pig at 3.8 umol (3 injections)of the compound and expressed as no. of positive animals out of 16. It counts as functional. Summed up:
(§1)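 Guinea pigs sensitized with the alkylcyclohexanediol in Freund complete adjuvant (3-injection schedule per curator). Elicitation by open epicutaneous test of the dose in ethanol. Read at 48 h on a scale: 0 none, 0.5 slight partial erythema, 1 erythema over the whole area, 2 erythema plus swelling, 3 swelling well beyond the area. FCA-treated control groups of eight animals.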

The species named for test [2] is Cavia porcellus. The test is described as follows: Ability to induce allergic contact dermatitis in guinea pig at 3.8 umol (5 injections)of the compound and expressed as no. of positive animals out of 16. The test is classed as functional.
Test [3] is filed under the species Cavia porcellus. The test can be described thus: Ability to induce allergic contact dermatitis in guinea pig at 7.6 umol (3 injections)of the compound and expressed as no. of positive animals out of 16. It counts as functional. Summed up: as §1
The species named for test [4] is Cavia porcellus. The test is described as follows: Ability to induce allergic contact dermatitis in guinea pig at 7.6 umol (5 injections)of the compound and expressed as no. of positive animals out of 16. The test is classed as functional.
For test [5], the species on record is Cavia porcellus. The test can be described thus: Allergic contact dermatitis in guinea pig at 3.8 umol (3 injections) and expressed as number of animals reading with a test intensity of 0. The test is classed as functional. A digest of the protocol:
as §1

The species entered for test [6] is Cavia porcellus. The test can be described thus: Allergic contact dermatitis in guinea pig at 7.6 umol (3 injections) and expressed as number of animals reading with a test intensity of 0. The test is classed as functional. A digest of the protocol: as §1
The species named for test [7] is Cavia porcellus. The test can be described thus: Allergic contact dermatitis in guinea pig at 7.6 umol (3 injections) and expressed as number of animals reading with a test intensity of 0.5. The test is classed as functional. A digest of the protocol: as §1
For test [8], the species on record is Cavia porcellus. The test is described as follows: Allergic contact dermatitis in guinea pig at 7.6 umol (5 injections) and expressed as number of animals reading with a test intensity of 0.5. It counts as functional. Summed up: (§2)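 Sensitization by the FCAT method with five injections: the first sensitization was boosted by two injections of alkylcyclohexanediol in Freund complete adjuvant 1 week after the first test. Open epicutaneous challenge used the stated dose in ethanol, read at 48 h on a 0–3 erythema/swelling scale. Irritation thresholds were set on FCA-injected controls, with groups of eight per experiment.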

For test [9], the species on record is Cavia porcellus. The test is described as follows: Ability to induce allergic contact dermatitis in guinea pig at 3.8 umol (3 injections) and expressed as average skin reaction. The test is classed as functional. A digest of the protocol:
as §1

The species named for test [10] is Cavia porcellus. The test is described as follows: Ability to induce allergic contact dermatitis in guinea pig at 3.8 umol (5 injections) and expressed as average skin reaction. The test is classed as functional. Summed up: as §2
For test [11], the species on record is Cavia porcellus. The test is described as follows: Ability to induce allergic contact dermatitis in guinea pig at 7.6 umol (3 injections) and expressed as average skin reaction. It counts as functional. Summed up: as §1
The species named for test [12] is Cavia porcellus. The test can be described thus: Allergic contact dermatitis in guinea pig at 7.6 umol (5 injections) and expressed as number of animals reading with a test intensity of 2. It counts as functional. A digest of the protocol: as §2
Test [13] is filed under the species Cavia porcellus. The test is described as follows: Allergic contact dermatitis in guinea pig at 3.8 umol (3 injections) and expressed as number of animals reading with a test intensity of 0.5. It counts as functional. A digest of the protocol:
as §1

The species entered for test [14] is Cavia porcellus. The test can be described thus: Allergic contact dermatitis in guinea pig at 3.8 umol (3 injections) and expressed as number of animals reading with a test intensity of 1. It counts as functional. A digest of the protocol: as §1
Test [15] is filed under the species Cavia porcellus. The test can be described thus: Allergic contact dermatitis in guinea pig at 3.8 umol (3 injections) and expressed as number of animals reading with a test intensity of 2. It counts as functional. A digest of the protocol:
as §1

Test [16] is filed under the species Cavia porcellus. The test can be described thus: Allergic contact dermatitis in guinea pig at 3.8 umol (5 injections) and expressed as number of animals reading with a test intensity of 0. It counts as functional. A digest of the protocol:
as §2

The species entered for test [17] is Cavia porcellus. The test can be described thus: Allergic contact dermatitis in guinea pig at 3.8 umol (5 injections) and expressed as number of animals reading with a test intensity of 0.5. It counts as functional. A digest of the protocol:
as §2

The species entered for test [18] is Cavia porcellus. The test can be described thus: Allergic contact dermatitis in guinea pig at 3.8 umol (5 injections) and expressed as number of animals reading with a test intensity of 1. The test is classed as functional. A digest of the protocol: as §2
The species entered for test [19] is Cavia porcellus. The test is described as follows: Allergic contact dermatitis in guinea pig at 3.8 umol (5 injections) and expressed as number of animals reading with a test intensity of 2. The test is classed as functional. A digest of the protocol:
as §2

The species named for test [20] is Cavia porcellus. The test is described as follows: Allergic contact dermatitis in guinea pig at 7.6 umol (3 injections) and expressed as number of animals reading with a test intensity of 1. The test is classed as functional. A digest of the protocol:
as §1

Test [21] is filed under the species Cavia porcellus. The test can be described thus: Ability to induce allergic contact dermatitis in guinea pig at 3.8 umol (3 injections)of the compound and expressed as no. of positive animals out of 8. It counts as functional. Summed up:
as §1

The species named for test [22] is Cavia porcellus. The test can be described thus: Ability to induce allergic contact dermatitis in guinea pig at 3.8 umol (5 injections) and expressed as no. of positive animals out of 8. The test is classed as functional. A digest of the protocol:
as §2

For test [23], the species on record is Cavia porcellus. The test is described as follows: Ability to induce allergic contact dermatitis in guinea pig at 7.6 umol (3 injections)of the compound and expressed as no. of positive animals out of 8. It counts as functional. Summed up: as §1
Test [24] is filed under the species Cavia porcellus. The test is described as follows: Allergic contact dermatitis in guinea pig at 7.6 umol (3 injections) and expressed as number of animals reading with a test intensity of 2. The test is classed as functional. A digest of the protocol:
as §1

The species entered for test [25] is Cavia porcellus. The test can be described thus: Allergic contact dermatitis in guinea pig at 14 umol (3 injections) and expressed as number of animals reading with a test intensity of 2. It counts as functional. Summed up: as §1
For test [26], the species on record is Cavia porcellus. The test is described as follows: Allergic contact dermatitis in guinea pig at 14 umol (5 injections) and expressed as number of animals reading with a test intensity of 2. It counts as functional. Summed up:
as §2

The species named for test [27] is Cavia porcellus. The test can be described thus: Allergic contact dermatitis in guinea pig at 14 umol (3 injections) and expressed as number of animals reading with a test intensity of 0. It counts as functional. Summed up:
as §1

Test [28] is filed under the species Cavia porcellus. The test is described as follows: Allergic contact dermatitis in guinea pig at 14 umol (3 injections) and expressed as number of animals reading with a test intensity of 0.5. The test is classed as functional. A digest of the protocol:
as §1

For test [29], the species on record is Cavia porcellus. The test is described as follows: Allergic contact dermatitis in guinea pig at 14 umol (5 injections) and expressed as number of animals reading with a test intensity of 0. The test is classed as functional. Summed up:
as §2

The species named for test [30] is Cavia porcellus. The test is described as follows: Allergic contact dermatitis in guinea pig at 14 umol (5 injections) and expressed as number of animals reading with a test intensity of 0.5. It counts as functional. A digest of the protocol:
as §2

The species entered for test [31] is Cavia porcellus. The test is described as follows: Allergic contact dermatitis in guinea pig at 14 umol (5 injections) and expressed as number of animals reading with a test intensity of 1. It counts as functional. A digest of the protocol: as §2
The species entered for test [32] is Cavia porcellus. The test can be described thus: Ability to induce allergic contact dermatitis in guinea pig at 14 umol (3 injections)of the compound and expressed as no. of positive animals out of 8. It counts as functional. A digest of the protocol:
as §1

The species named for test [33] is Cavia porcellus. The test can be described thus: Ability to induce allergic contact dermatitis in guinea pig at 14 umol (5 injections)of the compound and expressed as no. of positive animals out of 8. The test is classed as functional. Summed up: as §2
Test [34] is filed under the species Cavia porcellus. The test is described as follows: Ability to induce allergic contact dermatitis in guinea pig at 3.8 umol (5 injections)of the compound and expressed as no. of positive animals out of 8. The test is classed as functional. Summed up: as §2
Test [35] is filed under the species Cavia porcellus. The test can be described thus: Ability to induce allergic contact dermatitis in guinea pig at 7.6 umol (5 injections)of the compound and expressed as no. of positive animals out of 8. The test is classed as functional. Summed up:
as §2

Test [36] is filed under the species Cavia porcellus. The test can be described thus: Ability to induce allergic contact dermatitis in guinea pig at 14 umol (3 injections) and expressed as average skin reaction. It counts as functional. Summed up: as §1
For test [37], the species on record is Cavia porcellus. The test can be described thus: Ability to induce allergic contact dermatitis in guinea pig at 14 umol (5 injections) and expressed as average skin reaction. The test is classed as functional. A digest of the protocol: as §2
For test [38], the species on record is Cavia porcellus. The test is described as follows: (§3) Allergic contact dermatitis in guinea pig at 7.6 umol (5 injections) and expressed as number of animals reading with a test intensity of 1. It counts as functional. Summed up: as §2
For test [39], the species on record is Cavia porcellus. The test is described as follows: Allergic contact dermatitis in guinea pig at 7.6 umol (5 injections) and expressed as number of animals reading with a test intensity of 0. It counts as functional. A digest of the protocol:
as §2

For test [40], the species on record is Cavia porcellus. The test can be described thus: Allergic contact dermatitis in guinea pig at 14 umol (3 injections) and expressed as number of animals reading with a test intensity of 1. It counts as functional. Summed up:
as §1

For test [41], the species on record is Cavia porcellus. The test is described as follows: (§4) Ability to induce allergic contact dermatitis in guinea pig at 7.6 umol (5 injections) and expressed as average skin reaction. The test is classed as functional. A digest of the protocol: as §2
Test [42] is filed under the species Cavia porcellus. The description is as §4. It counts as functional. A digest of the protocol: as §2
The source holds these as a separate data set.

Test [43] is filed under the species Cavia porcellus. Described as §3. It counts as functional. Summed up:
as §2
This is another data set of the same source.

For test [44], the species on record is Cavia porcellus. The test can be described thus: Ability to induce allergic contact dermatitis in guinea pig at 3.8 umol (3 injections)of the compound and expressed as no. of positive animals out of 8.

Several values for one entry are separate records, joined by “and”; a condition that tells them apart may be missing. Identical values can stand only once.

`CCCCCCCCCCCCCCC[C@H]1CCC[C@@H](O)[C@@H]1O`: the “No. of positive animals” value in test [1] is reported as 12; in test [2] it was 14; in test [3] it was 14; in test [4], 15. In addition, the No. of animals in [5] is 4; in [6], 2; in [7], 2; in test [8] it was 2 and 1; in test [12], 0; in [13], 8. The No. of animals in [14] came to 4; in [15], 0; in test [16] it was 2; in test [17], 4; in test [18], 9; in test [19] it was 1. In test [20], this molecule returned a No. of animals of 12. Moreover, the Average skin reaction worked out at 0.5 in test [9], 0.8 in test [10] and 0.8 in test [11].
Consider `CCCCCCCCCCCCCCC[C@H]1CCC[C@H](O)[C@@H]1O`, for which the “No. of positive animals” value in test [21] is recorded as 5; in test [22] it was 6; in [23], 7. The No. of animals in test [5] was 3; in test [6] it was 1; in test [7] it was 6; in test [24], 0; in test [8], 2 and 1; in [12], 0. Moreover, the No. of animals stood at 5 in test [13]; 0 in test [14]; 0 in test [15]; 2 in test [16]; 4 in [17]; 2 in [18]. For the same molecule, the No. of animals in test [19] is 0; in test [20], 1. In addition, the values for the Average skin reaction in [9], in test [10] and in test [11] were 0.3, 0.5 and 0.5, respectively.
For `CCCCCCCCCC[C@H]1CCC[C@@H](O)[C@@H]1O`, the No. of animals in test [25] was 2; in test [26] it was 2; in test [27], 2; in [28] it was 2; in test [29], 1; in test [30], 3. Also, the No. of animals was 2 in test [31]; 4 in test [5]; 5 in test [38]; 2 and 1 in test [39]; 2 in test [40]; 1 in test [43]. Besides, the No. of animals in [12] amounted to 0; in test [13] it was 3; in test [14], 1; in test [15], 0; in [16] it was 2; in test [17], 4. Further, the figures for the No. of animals in [18] and in [19] were 2 and 0, respectively. The “No. of positive animals” value was 6 in [32]; 7 in test [33]; 6 in [34]; 6 and 7 in test [35]; 4 in [44]. In addition, the Average skin reaction in [36] is reported as 0.9; in [37] it was 0.9; in test [9] it was 0.3; in test [10], 0.5; in test [41], 0.7; in test [42] it was 0.5.

Source of the values: ChEMBL document CHEMBL1123402, “Saturated analogues of poison ivy allergens. Synthesis of trans,trans- and cis,trans-3-alkyl-1,2-cyclohexanediols and sensitizing properties in allergic contact dermatitis” (1986).
